Measurements: ChEMBL document CHEMBL1156597, “Structure-activity relationship of kahalalide F synthetic analogues” (J Med Chem, 2008)

Tests used:
[1] = test system: HT-29; assay: Cytotoxicity against human HT29 cells after 48 hrs by SRB assay; format: functional, cell-based; conditions: Homo sapiens, HT-29, 48 h; for CC50: read-out: LC50 (the source's name)
Outline: (§1)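 Cells grown in RPMI 1640 with 10% FBS and penicillin/streptomycin at 37 °C and 5% CO₂, trypsinized, then seeded at 5 × 10³/well. After 18 h drug-free attachment, samples in DMSO/EtOH/PBS (0.5:0.5:99) were added for 48 h continuous exposure. Cells were fixed with cold TCA (1 h, 4 °C) and stained with SRB (10 min). Tris-solubilized stain read at 490 nm. Triplicate wells, mean ± SD; GI₅₀ derived.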

[2] = test system: LoVo; assay: Cytotoxicity against human LoVo cells after 48 hrs by SRB assay; format: functional; conditions: for CC50: read-out: LC50 (the source's name)
[3] = test system: PANC-1; assay: Cytotoxicity against human PANC1 cells after 48 hrs by SRB assay; format: functional; conditions: PANC-1, 48 h; for CC50: read-out: LC50 (the source's name); outline: as §1
[4] = test system: DU-145; assay: Cytotoxicity against human DU145 cells after 48 hrs by SRB assay; format: functional, cell-based; conditions: Homo sapiens, DU-145, 48 h; for CC50: read-out: LC50 (the source's name); outline: as §1
[5] = Cytotoxicity against human IGROV-ET cells after 48 hrs by SRB assay; format: functional; conditions: for CC50: read-out: LC50 (the source's name); outline: as §1
[6] = test system: A549; assay: Cytotoxicity against human A549 cells after 48 hrs by SRB assay; format: functional, cell-based; conditions: Homo sapiens, A549, 48 h; outline: as §1
[7] = test system: HeLa; assay: Cytotoxicity against human HeLa cells after 48 hrs by SRB assay; format: functional; conditions: for CC50: read-out: LC50 (the source's name); outline: as §1
[8] = test system: SK-BR-3; assay: Cytotoxicity against human SKBR3 cells after 48 hrs by SRB assay; format: functional; conditions: SK-BR-3, 48 h; for CC50: read-out: LC50 (the source's name); outline: as §1
[9] = test system: SK-MEL-28; assay: Cytotoxicity against human SK-MEL-28 cells after 48 hrs by SRB assay; format: functional, cell-based; conditions: Homo sapiens, SK-MEL-28, 48 h; for CC50: read-out: LC50 (the source's name); outline: as §1
[10] = Cytotoxicity against human HeLa-APL cells after 48 hrs by SRB assay; format: functional; outline: as §1
[11] = test system: K562; assay: Cytotoxicity against human K562 cells after 48 hrs by SRB assay; format: functional; conditions: K562, 48 h; for CC50: read-out: LC50 (the source's name); outline: as §1
[12] = Cytotoxicity against human IGROV cells after 48 hrs by SRB assay; format: functional; conditions: for CC50: read-out: LC50 (the source's name); outline: as §1
[13] = test system: LoVo; assay: Cytotoxicity against human doxorubicin resistant LoVo cells after 48 hrs by SRB assay; format: functional; conditions: for CC50: read-out: LC50 (the source's name); outline: as §1

Compound: C/C=C1\NC(=O)[C@H](Cc2ccccc2)NC(=O)[C@@H](C(C)C)NC(=O)[C@@H]([C@H](C)CC)NC(=O)[C@H](NC(=O)[C@H](NC(=O)[C@H](CCCNC(=O)CCOCCOCCNC(=O)OCC2c3ccccc3-c3ccccc32)NC(=O)[C@H]2CCCN2C(=O)[C@H](NC(=O)[C@@H](NC(=O)[C@@H](NC(=O)[C@H](NC(=O)CCCC(C)C)C(C)C)[C@@H](C)O)C(C)C)C(C)C)[C@H](C)CC)[C@H](C)OC(=O)[C@H](C(C)C)NC1=O
- GI50 [1]: 85.3 nM
- TGI [1]: 117 nM
- CC50 [1]: 263 nM
- GI50 [2]: 44.3 nM
- TGI [2]: 61.7 nM
- CC50 [2]: 43.2 nM
- CC50 [3]: 141 nM
- TGI [4]: 15.7 nM
- GI50 ([4]; read-out: GI50): 16.4 nM
- CC50 [4]: 557 nM
- CC50 [5]: 216 nM
- LC50 [6]: 32 nM
- GI50 [7]: 56.4 nM
- TGI [7]: 119 nM
- CC50 [7]: 767 nM
- GI50 [8]: 53.4 nM
- GI50 ([8]; read-out: GI50): 39.6 nM
- CC50 [8]: 392 nM
- GI50 [9]: 840 nM
- GI50 ([9]; read-out: GI50): 68.4 nM
- CC50 [9]: 10.3 nM
- GI50 [10]: 53.8 nM
- LC50 (concentration giving 50% net cell kill) [10]: 528 nM
- TGI [10]: 89.7 nM
- CC50 [11]: 15.4 nM
- GI50 [12]: 79.9 nM
- GI50 ([12]; read-out: GI50): 36.1 nM
- CC50 [12]: 404 nM
- GI50 [13]: 199 nM
- TGI [13]: 179 nM
- CC50 [13]: 238 nM

Compound: C/C=C1\NC(=O)[C@H](Cc2ccccc2)N(C)C(=O)[C@@H](C(C)C)NC(=O)[C@@H]([C@H](C)CC)NC(=O)[C@H](NC(=O)[C@H](NC(=O)[C@H](CCCN)NC(=O)[C@H]2CCCN2C(=O)[C@H](NC(=O)[C@@H](NC(=O)[C@@H](NC(=O)[C@H](NC(=O)CC[C@@H](C)CC)C(C)C)[C@@H](C)O)C(C)C)C(C)C)[C@H](C)CC)[C@H](C)OC(=O)[C@H](C(C)C)NC1=O
- GI50 [1]: 274 nM
- TGI [1]: 236 nM
- CC50 [1]: 220 nM
- GI50 [2]: 386 nM
- TGI [2]: 431 nM
- CC50 [2]: 486 nM
- GI50 [3]: 1920 nM
- TGI [3]: 2100 nM
- CC50 [3]: 2000 nM
- TGI [4]: 1130 nM
- GI50 ([4]; read-out: GI50): 1230 nM
- CC50 [4]: 1030 nM
- GI50 [5]: 642 nM
- GI50 ([5]; read-out: GI50): 999 nM
- CC50 [5]: 451 nM
- LC50 [6]: 999 nM
- TGI [6]: 1130 nM
- GI50 ([6]; read-out: GI50): 1300 nM
- GI50 [7]: 528 nM
- TGI [7]: 766 nM
- CC50 [7]: 781 nM
- TGI [8]: 286 nM
- GI50 ([8]; read-out: GI50): 324 nM
- CC50 [8]: 76.8 nM
- TGI [9]: 1270 nM
- GI50 ([9]; read-out: GI50): 1350 nM
- CC50 [9]: 1190 nM
- GI50 [10]: 1110 nM
- LC50 (concentration giving 50% net cell kill) [10]: 936 nM
- TGI [10]: 1020 nM
- GI50 [11]: 2140 nM
- TGI [11]: 1730 nM
- CC50 [11]: 1410 nM
- GI50 [12]: 596 nM
- GI50 ([12]; read-out: GI50): 862 nM
- CC50 [12]: 493 nM
- GI50 [13]: 318 nM
- TGI [13]: 311 nM
- CC50 [13]: 305 nM

Compound: C/C=C1\NC(=O)[C@H](Cc2ccc(OC)cc2)NC(=O)[C@@H](C(C)C)NC(=O)[C@@H]([C@H](C)CC)NC(=O)[C@H](NC(=O)[C@H](NC(=O)[C@H](CCCN)NC(=O)[C@H]2CCCN2C(=O)[C@H](NC(=O)[C@@H](NC(=O)[C@@H](NC(=O)[C@H](NC(=O)CC[C@@H](C)CC)C(C)C)[C@@H](C)O)C(C)C)C(C)C)[C@H](C)CC)[C@H](C)OC(=O)[C@H](C(C)C)NC1=O
- CC50 [1]: 45.4 nM
- GI50 [2]: 320 nM
- TGI [2]: 285 nM
- CC50 [2]: 106 nM
- GI50 [3]: 3120 nM
- TGI [3]: 4340 nM
- CC50 [3]: 1990 nM
- GI50 [4]: 947 nM
- GI50 ([4]; read-out: GI50): 858 nM
- CC50 [4]: 1060 nM
- GI50 [5]: 384 nM
- GI50 ([5]; read-out: GI50): 295 nM
- CC50 [5]: 465 nM
- GI50 [6]: 557 nM
- LC50 [6]: 6420 nM
- GI50 ([6]; read-out: GI50): 526 nM
- GI50 [7]: 766 nM
- TGI [7]: 848 nM
- CC50 [7]: 943 nM
- TGI [8]: 284 nM
- GI50 ([8]; read-out: GI50): 283 nM
- CC50 [8]: 824 nM
- TGI [9]: 1230 nM
- GI50 ([9]; read-out: GI50): 1190 nM
- CC50 [9]: 1280 nM
- GI50 [10]: 1010 nM
- LC50 (concentration giving 50% net cell kill) [10]: 1220 nM
- TGI [10]: 1160 nM
- CC50 [11]: 1890 nM
- GI50 [12]: 502 nM
- GI50 ([12]; read-out: GI50): 442 nM
- CC50 [12]: 581 nM
- GI50 [13]: 237 nM
- TGI [13]: 214 nM
- CC50 [13]: 79.2 nM

Compound: C/C=C1\NC(=O)[C@H](Cc2ccc(Cl)c(Cl)c2)NC(=O)[C@@H](C(C)C)NC(=O)[C@@H]([C@H](C)CC)NC(=O)[C@H](NC(=O)[C@H](NC(=O)[C@H](CCCN)NC(=O)[C@H]2CCCN2C(=O)[C@H](NC(=O)[C@@H](NC(=O)[C@@H](NC(=O)[C@H](NC(=O)CC[C@@H](C)CC)C(C)C)[C@@H](C)O)C(C)C)C(C)C)[C@H](C)CC)[C@H](C)OC(=O)[C@H](C(C)C)NC1=O
- CC50 [1]: 201 nM
- GI50 [2]: 426 nM
- TGI [2]: 451 nM
- CC50 [2]: 319 nM
- GI50 [3]: 2090 nM
- TGI [3]: 1950 nM
- CC50 [3]: 1810 nM
- GI50 [4]: 370 nM
- GI50 ([4]; read-out: GI50): 266 nM
- CC50 [4]: 734 nM
- GI50 [5]: 379 nM
- GI50 ([5]; read-out: GI50): 246 nM
- CC50 [5]: 539 nM
- GI50 [6]: 206 nM
- LC50 [6]: 6270 nM
- GI50 ([6]; read-out: GI50): 110 nM
- GI50 [7]: 493 nM
- TGI [7]: 813 nM
- CC50 [7]: 1100 nM
- TGI [8]: 368 nM
- GI50 ([8]; read-out: GI50): 283 nM
- CC50 [8]: 1030 nM
- GI50 [9]: 852 nM
- GI50 ([9]; read-out: GI50): 587 nM
- CC50 [9]: 1210 nM
- GI50 [10]: 1020 nM
- LC50 (concentration giving 50% net cell kill) [10]: 1140 nM
- TGI [10]: 1080 nM
- CC50 [11]: 1850 nM
- GI50 [12]: 329 nM
- GI50 ([12]; read-out: GI50): 383 nM
- CC50 [12]: 567 nM
- GI50 [13]: 299 nM
- TGI [13]: 248 nM
- CC50 [13]: 134 nM
